From ChEMBL document CHEMBL1240422, “Design, synthesis and biological evaluation of 3,5-diaryl-isoxazoline/isoxazole-pyrrolobenzodiazepine conjugates as potential anticancer agents” (2010)
Structures can show the parent of a compound that is named as a salt. Activity calls are given as the source filed them. No cut-off for these calls is given here.

Key:
SiHa = assay: Anticancer activity against human SiHa cells after 48 hrs by SRB assay; assay type: functional
How it was run: (§1)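 Cells grown in RPMI 1640 with 10% FBS and 2 mM L-glutamine, plated at densities set by doubling time, and preincubated 24 h at 37 °C, 5% CO2. Compounds were tested at four concentrations (0.1, 1, 10, 100) in triplicate wells with 48 h continuous exposure. Cells were fixed with cold TCA (10% final, 60 min, 4 °C) and stained with 0.4% SRB in 1% acetic acid (20 min, RT). Dye was eluted with 10 mM Trizma base and read at 540 nm (690 nm reference). Percent growth is relative to control wells, plate by plate.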

A2780 = assay: Anticancer activity against human A2780 cells after 48 hrs by SRB assay; assay type: functional; settings: A2780, 48 h
How it was run: (§2)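 Grown in RPMI 1640 with 10% FBS and 2 mM L-glutamine at 37 °C, 5% CO2. Seeded at densities set by doubling time, then preincubated 24 h. Continuous 48 h drug exposure at four concentrations (0.1, 1, 10, 100), triplicate wells. Fixed with cold TCA (final 10%) at 4 °C, 60 min. Stained with 0.4% SRB in 1% acetic acid, eluted with 10 mM Tris base, read at 540/690 nm. Percent growth versus control wells.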

KB = assay: Anticancer activity against human KB cells after 48 hrs by SRB assay; assay type: functional; how it was run: as §2
ZR-75-1 = assay: Anticancer activity against human ZR-75-1 cells after 48 hrs by SRB assay; assay type: functional; settings: ZR-75-1, 48 h; how it was run: as §1
A-375 [1] = assay: Cell cycle arrest in human A375 cells assessed as accumulation at G2/M phase at 4 uM after 24 hrs using propidium iodide staining by FACS; assay type: functional
How it was run: (§3)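 Treated A375 cells (24 h) were harvested with trypsin-EDTA and fixed in ice-cold 70% ethanol (4 °C, 30 min). After a PBS wash, they were incubated with 1 mg/mL RNase A (37 °C, 30 min) and stained with propidium iodide solution containing trisodium citrate and Triton X-100. DNA content was measured by flow cytometry on 20,000 events. Controls were DMSO-treated.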

A-375 [2] = assay: Induction of apoptosis in human A375 cells assessed as reduction in CDK2 protein level at 4 uM after 24 hrs by Western blotting; assay type: functional, cell-based
How it was run: (§4)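 A375 cells were treated for 24 h and lysed in ice-cold RIPA buffer (1% NP-40, 0.5% deoxycholate, 0.1% SDS, protease inhibitors). Protein was quantified by Bradford assay, and 30 µg/lane was run on 12% SDS-PAGE and transferred to PVDF. Membranes were blocked 2 h at RT in TBST with 5% blocker, incubated with primary antibody overnight at 4 °C, then with HRP secondary (1:2000, 1 h, RT). Detection was by chemiluminescence, with β-actin as loading control.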

A-375 [3] = assay: Induction of apoptosis in human A375 cells assessed as caspase3 activation at 4 uM after 24 hrs by fluorimetry; assay type: functional, cell-based
How it was run: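 Caspase-3 activity was measured by a fluorometric assay on lysates of treated and untreated A375 cells.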

A-375 [4] = assay: Induction of apoptosis in human A375 cells assessed as increase in PPAR protein level at 4 uM after 24 hrs by Western blotting; assay type: functional, cell-based; how it was run: as §4
A-375 [5] = assay: Cell cycle arrest in human A375 cells assessed as accumulation at G0/G1 phase at 4 uM after 24 hrs using propidium iodide staining by FACS; assay type: functional; how it was run: as §3
A-375 [6] = assay: Cell cycle arrest in human A375 cells assessed as accumulation at S phase at 4 uM after 24 hrs using propidium iodide staining by FACS; assay type: functional; how it was run: as §3

Q: How did the GI50 (SiHa) turn out when `COc1ccc(-c2cc(-c3cc(OC)c(OC)c(OC)c3)on2)cc1OCCCOc1cc2c(cc1OC)C(=O)N1CCC[C@H]1C=N2` was run?
A: The GI50 was 0.15 µM.

Q: What about the GI50 (A2780) of the same molecule?
A: The GI50 was 0.15 µM.

Q: And the GI50 (KB)?
A: Its GI50 is 0.17 µM.

Q: And the GI50 (ZR-75-1)?
A: The GI50 was 0.13 µM.

Q: For `COc1cc(C2=NOC(c3cc(OC)c(OC)c(OC)c3)C2)ccc1OCCCCCOc1cc2c(cc1OC)C(=O)N1CCC[C@H]1C=N2` (some centres undefined), which GI50 (SiHa) is on record?
A: Its GI50 is less than 0.1 µM.

Q: And the GI50 (A2780)?
A: The GI50 was less than 0.1 µM.

Q: And the GI50 (KB)?
A: Its GI50 is less than 0.1 µM.

Q: And the Activity (A-375 [1])?
A: Its Activity is 1.15%.

Q: What about the Activity (A-375 [2]) of the same molecule?
A: The Activity was “Active”.

Q: And the Activity (A-375 [3])?
A: Its Activity is “Active”.

Q: And the Activity (A-375 [4])?
A: The Activity was “Active”.

Q: And the GI50 (ZR-75-1)?
A: Its GI50 is less than 0.1 µM.

Q: What about the Activity (A-375 [5]) of the same molecule?
A: Its Activity is 92.45%.

Q: And the Activity (A-375 [6])?
A: The Activity was 6.4%.

Q: With `COc1ccc(-c2cc(-c3cc(OC)c(OC)c(OC)c3)on2)cc1OCCCCCOc1cc2c(cc1OC)C(=O)N1CCC[C@H]1C=N2` as the molecule, how does the GI50 (SiHa) read?
A: Its GI50 is 0.13 µM.

Q: What about the GI50 (A2780) of the same molecule?
A: Its GI50 is 0.12 µM.

Q: And the GI50 (KB)?
A: The GI50 was 0.13 µM.

Q: And the GI50 (ZR-75-1)?
A: The GI50 was less than 0.1 µM.

Q: With `COc1ccc(C2CC(c3cc(OC)c(OC)c(OC)c3)=NO2)cc1OCCCCCOc1cc2c(cc1OC)C(=O)N1CCC[C@H]1C=N2` (some centres undefined) as the molecule, how does the GI50 (SiHa) read?
A: Its GI50 is 0.16 µM.

Q: What about the GI50 (A2780) of the same molecule?
A: The GI50 was 0.14 µM.

Q: And the GI50 (KB)?
A: The GI50 was 0.16 µM.

Q: And the GI50 (ZR-75-1)?
A: The GI50 was 0.12 µM.

Q: How did the GI50 (SiHa) turn out when `COc1cc2c(cc1OCCCOc1c(OC)cc(-c3cc(-c4cc(OC)c(OC)c(OC)c4)on3)cc1OC)N=C[C@@H]1CCCN1C2=O` was run?
A: The GI50 was 0.15 µM.

Q: What about the GI50 (A2780) of the same molecule?
A: The GI50 was 0.13 µM.

Q: What about the GI50 (KB) of the same molecule?
A: The GI50 was 0.15 µM.

Q: And the GI50 (ZR-75-1)?
A: The GI50 was 0.18 µM.

Q: `COc1cc2c(cc1O)N=C[C@@H]1CCCN1C2=O` was tested. Which GI50 (SiHa) did it give?
A: Its GI50 is 0.17 µM.

Q: And the GI50 (A2780)?
A: Its GI50 is 0.14 µM.

Q: What about the GI50 (KB) of the same molecule?
A: Its GI50 is 0.17 µM.

Q: And the Activity (A-375 [1])?
A: Its Activity is 1.33%.

Q: And the Activity (A-375 [5])?
A: Its Activity is 88.05%.

Q: And the Activity (A-375 [6])?
A: Its Activity is 10.62%.

Q: For `COc1cc(C2=NOC(c3cc(OC)c(OC)c(OC)c3)C2)ccc1O` (centres undefined), which Activity (A-375 [1]) is on record?
A: The Activity was 1.82%.

Q: And the Activity (A-375 [5])?
A: Its Activity is 82.59%.

Q: What about the Activity (A-375 [6]) of the same molecule?
A: The Activity was 15.59%.

Q: Which GI50 (SiHa) does the source give for `COc1ccc(-c2cc(-c3cc(OC)c(OC)c(OC)c3)on2)cc1OCCCCOc1cc2c(cc1OC)C(=O)N1CCC[C@H]1C=N2` here?
A: The GI50 was 0.15 µM.

Q: What about the GI50 (A2780) of the same molecule?
A: Its GI50 is 0.14 µM.

Q: What about the GI50 (KB) of the same molecule?
A: Its GI50 is 0.15 µM.

Q: What about the GI50 (ZR-75-1) of the same molecule?
A: Its GI50 is 0.1 µM.

Q: Which GI50 (SiHa) does the source give for `COc1cccc2c1C(=O)c1c(O)c3c(c(O)c1C2=O)C[C@@](O)(C(=O)CO)C[C@@H]3O[C@H]1C[C@H](N)[C@H](O)[C@H](C)O1` [DOXORUBICIN HYDROCHLORIDE] here?
A: The GI50 was 1.9 µM.

Q: What about the GI50 (A2780) of the same molecule?
A: Its GI50 is less than 0.1 µM.

Q: What about the GI50 (KB) of the same molecule?
A: The GI50 was 0.16 µM.

Q: And the GI50 (ZR-75-1)?
A: Its GI50 is less than 0.1 µM.

Q: `COc1cc2c(cc1OCCCCCOc1c(OC)cc(-c3cc(-c4cc(OC)c(OC)c(OC)c4)on3)cc1OC)N=C[C@@H]1CCCN1C2=O` was tested. Which GI50 (SiHa) did it give?
A: The GI50 was 0.16 µM.

Q: What about the GI50 (A2780) of the same molecule?
A: The GI50 was 0.14 µM.

Q: What about the GI50 (KB) of the same molecule?
A: Its GI50 is 0.16 µM.

Q: What about the GI50 (ZR-75-1) of the same molecule?
A: The GI50 was 0.1 µM.

Q: What does the source list for `COc1ccc(C2CC(c3cc(OC)c(OC)c(OC)c3)=NO2)cc1OCCCOc1cc2c(cc1OC)C(=O)N1CCC[C@H]1C=N2` (some centres undefined)?
A: GI50 (SiHa): 0.18 µM; GI50 (A2780): 0.15 µM; GI50 (KB): 0.16 µM; GI50 (ZR-75-1): 0.13 µM

Q: Which results are given for `COc1cc2c(cc1OCCCCCOc1c(OC)cc(C3CC(c4cc(OC)c(OC)c(OC)c4)=NO3)cc1OC)N=C[C@@H]1CCCN1C2=O` (some centres undefined)?
A: GI50 (SiHa): 0.18 µM; GI50 (A2780): 0.15 µM; GI50 (KB): 0.18 µM; GI50 (ZR-75-1): 0.18 µM

Q: Which GI50 (SiHa) does the source give for `COc1cc2c(cc1OCCCCOc1c(OC)cc(C3CC(c4cc(OC)c(OC)c(OC)c4)=NO3)cc1OC)N=C[C@@H]1CCCN1C2=O` (some centres undefined) here?
A: The GI50 was 0.17 µM.

Q: And the GI50 (A2780)?
A: The GI50 was 0.15 µM.

Q: What about the GI50 (KB) of the same molecule?
A: Its GI50 is 0.18 µM.

Q: What about the GI50 (ZR-75-1) of the same molecule?
A: Its GI50 is 0.15 µM.
